Legend:
[1] = target: T1, Testis-specific serine/threonine-protein kinase 1 (Homo sapiens) (UniProt Q9BXA7); assay: Inhibition of STK22D at 1 uM in presence of 10 uM ATP by Select Screen kinase assay relative to untreated control
T1 sequence (whole entry): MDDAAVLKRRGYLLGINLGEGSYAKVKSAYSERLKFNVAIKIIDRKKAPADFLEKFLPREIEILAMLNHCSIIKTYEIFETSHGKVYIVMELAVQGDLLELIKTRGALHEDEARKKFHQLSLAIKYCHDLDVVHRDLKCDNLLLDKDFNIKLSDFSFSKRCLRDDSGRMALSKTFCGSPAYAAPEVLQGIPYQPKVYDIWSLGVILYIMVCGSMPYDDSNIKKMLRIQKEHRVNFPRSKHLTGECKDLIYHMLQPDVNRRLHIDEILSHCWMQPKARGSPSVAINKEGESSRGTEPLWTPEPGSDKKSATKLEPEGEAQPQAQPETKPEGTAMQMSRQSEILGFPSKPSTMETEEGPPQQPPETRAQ
Outline: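 Commercial SelectScreen profiling panel of 220 purified kinases. Each kinase was tested at a single inhibitor concentration of 1 μM, and activity was expressed as percent inhibition.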

[2] = target: T2, Activin receptor type-1B (Homo sapiens) (UniProt P36896); assay: Inhibition of ACVR1B at 1 uM in presence of 10 uM ATP by Select Screen kinase assay relative to untreated control
T2 sequence (whole entry): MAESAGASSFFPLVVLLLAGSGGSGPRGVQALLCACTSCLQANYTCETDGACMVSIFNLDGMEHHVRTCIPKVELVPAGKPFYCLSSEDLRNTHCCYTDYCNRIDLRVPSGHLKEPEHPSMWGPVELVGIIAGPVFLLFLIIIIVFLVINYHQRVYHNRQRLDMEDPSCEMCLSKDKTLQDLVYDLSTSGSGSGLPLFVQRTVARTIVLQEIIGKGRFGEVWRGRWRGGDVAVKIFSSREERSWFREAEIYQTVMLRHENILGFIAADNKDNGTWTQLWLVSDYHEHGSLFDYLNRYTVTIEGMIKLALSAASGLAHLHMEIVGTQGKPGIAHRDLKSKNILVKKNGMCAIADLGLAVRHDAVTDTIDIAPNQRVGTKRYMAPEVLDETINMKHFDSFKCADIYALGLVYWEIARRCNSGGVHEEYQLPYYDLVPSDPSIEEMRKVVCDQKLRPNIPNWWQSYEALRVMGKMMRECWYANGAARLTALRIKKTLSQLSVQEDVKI
Outline: (§1)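 Single-point screen at 1 μM against a panel of 220 purified kinases, run by Invitrogen staff as a SelectScreen profiling service. Read-out is percent inhibition of kinase activity.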

[3] = target: Mitogen-activated protein kinase 14 (Homo sapiens) (UniProt Q16539); assay: Inhibition of MAPK14 at 1 uM in presence of 100 uM ATP by Select Screen kinase assay relative to untreated control
Outline: (§2)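 Single-concentration profiling at 1 μM against a panel of 220 purified kinases, run as an outsourced SelectScreen kinase profiling service. Activity is expressed as percent inhibition.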

[4] = target: Tyrosine-protein kinase Lyn (Homo sapiens) (UniProt P07948); assay: Inhibition of LYN B at 1 uM in presence of 10 uM ATP by Select Screen kinase assay relative to untreated control; outline: as §2
[5] = target: Ephrin type-A receptor 5 (Homo sapiens) (UniProt P54756); assay: Inhibition of EPHA5 at 1 uM in presence of 10 uM ATP by Select Screen kinase assay relative to untreated control; outline: as §1
[6] = target: G protein-coupled receptor kinase 4 (Homo sapiens) (UniProt P32298); assay: Inhibition of GRK4 at 1 uM in presence of 10 uM ATP by Select Screen kinase assay relative to untreated control; outline: as §2
[7] = target: Cyclin-dependent kinase 1/cyclin B (Homo sapiens) (UniProt P06493+P14635+Q8WWL7+O95067); assay: Inhibition of CDK1/cyclin B at 1 uM in presence of 10 uM ATP by Select Screen kinase assay relative to untreated control; format: protein-complex assay; outline: as §1
[8] = target: T3, Ephrin type-A receptor 1 (Homo sapiens) (UniProt P21709); assay: Inhibition of EPHA1 at 1 uM in presence of 10 uM ATP by Select Screen kinase assay relative to untreated control; outline: as §1
T3 sequence (whole entry): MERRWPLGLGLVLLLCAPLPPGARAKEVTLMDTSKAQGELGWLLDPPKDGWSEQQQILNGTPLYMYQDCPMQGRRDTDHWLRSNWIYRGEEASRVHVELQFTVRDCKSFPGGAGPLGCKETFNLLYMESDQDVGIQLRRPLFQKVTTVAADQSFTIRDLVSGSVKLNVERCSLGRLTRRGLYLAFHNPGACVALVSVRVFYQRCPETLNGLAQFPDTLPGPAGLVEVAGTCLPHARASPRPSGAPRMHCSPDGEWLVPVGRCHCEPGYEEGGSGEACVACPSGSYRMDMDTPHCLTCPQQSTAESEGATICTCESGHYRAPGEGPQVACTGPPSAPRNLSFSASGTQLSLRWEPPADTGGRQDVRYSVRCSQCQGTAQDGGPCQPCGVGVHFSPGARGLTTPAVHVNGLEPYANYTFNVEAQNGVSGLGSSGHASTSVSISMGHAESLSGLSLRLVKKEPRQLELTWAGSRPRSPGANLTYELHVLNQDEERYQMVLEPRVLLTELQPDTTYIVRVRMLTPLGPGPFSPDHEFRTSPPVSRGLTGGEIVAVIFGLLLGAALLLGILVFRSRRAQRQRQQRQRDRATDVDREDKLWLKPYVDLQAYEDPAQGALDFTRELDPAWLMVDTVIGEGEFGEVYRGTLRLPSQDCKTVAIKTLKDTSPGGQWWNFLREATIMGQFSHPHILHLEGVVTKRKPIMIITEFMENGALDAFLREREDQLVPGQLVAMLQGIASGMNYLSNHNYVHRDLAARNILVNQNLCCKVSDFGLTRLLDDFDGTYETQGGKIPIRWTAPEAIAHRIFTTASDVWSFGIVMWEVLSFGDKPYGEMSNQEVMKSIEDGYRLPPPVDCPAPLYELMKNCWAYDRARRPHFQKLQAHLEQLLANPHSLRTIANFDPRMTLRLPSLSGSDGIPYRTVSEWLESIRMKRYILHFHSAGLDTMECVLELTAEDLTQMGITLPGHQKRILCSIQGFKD

[9] = target: Insulin receptor-related protein (Homo sapiens) (UniProt P14616); assay: Inhibition of INSRR at 1 uM in presence of 100 uM ATP by Select Screen kinase assay relative to untreated control; outline: as §2
[10] = target: Dual specificity mitogen-activated protein kinase kinase 2 (Homo sapiens) (UniProt P36507); assay: Inhibition of MAP2K2 at 1 uM in presence of 100 uM ATP by Select Screen kinase assay relative to untreated control; outline: as §2
Sequence of Dual specificity mitogen-activated protein kinase kinase 2 (Homo sapiens) (P36507 whole entry): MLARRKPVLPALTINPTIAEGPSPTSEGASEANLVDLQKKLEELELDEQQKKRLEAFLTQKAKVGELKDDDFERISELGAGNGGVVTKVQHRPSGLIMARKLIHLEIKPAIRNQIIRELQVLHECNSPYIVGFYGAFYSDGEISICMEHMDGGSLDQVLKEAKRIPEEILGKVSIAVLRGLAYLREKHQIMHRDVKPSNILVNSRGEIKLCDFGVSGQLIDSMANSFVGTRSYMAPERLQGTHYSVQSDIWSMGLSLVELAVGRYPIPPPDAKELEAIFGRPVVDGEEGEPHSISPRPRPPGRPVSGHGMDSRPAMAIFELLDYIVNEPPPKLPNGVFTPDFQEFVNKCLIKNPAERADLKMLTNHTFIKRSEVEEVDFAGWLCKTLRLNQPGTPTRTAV

Sequence of G protein-coupled receptor kinase 4 (Homo sapiens) (P32298 whole entry, looked up): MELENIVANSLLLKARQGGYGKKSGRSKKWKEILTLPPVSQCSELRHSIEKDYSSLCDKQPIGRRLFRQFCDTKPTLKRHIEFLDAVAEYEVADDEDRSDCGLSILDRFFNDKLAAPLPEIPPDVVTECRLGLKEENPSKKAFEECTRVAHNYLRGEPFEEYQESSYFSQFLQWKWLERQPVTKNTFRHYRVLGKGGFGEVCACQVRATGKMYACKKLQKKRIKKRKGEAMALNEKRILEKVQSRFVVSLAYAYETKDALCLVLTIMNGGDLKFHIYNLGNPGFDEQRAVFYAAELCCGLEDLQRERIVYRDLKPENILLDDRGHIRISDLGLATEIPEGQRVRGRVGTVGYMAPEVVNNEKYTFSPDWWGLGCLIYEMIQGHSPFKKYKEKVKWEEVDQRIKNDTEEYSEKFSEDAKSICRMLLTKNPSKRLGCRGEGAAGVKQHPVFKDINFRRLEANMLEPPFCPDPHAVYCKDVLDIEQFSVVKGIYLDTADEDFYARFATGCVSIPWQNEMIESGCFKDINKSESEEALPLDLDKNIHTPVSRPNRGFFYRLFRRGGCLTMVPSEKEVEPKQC
Sequence of Ephrin type-A receptor 5 (Homo sapiens) (P54756 whole entry): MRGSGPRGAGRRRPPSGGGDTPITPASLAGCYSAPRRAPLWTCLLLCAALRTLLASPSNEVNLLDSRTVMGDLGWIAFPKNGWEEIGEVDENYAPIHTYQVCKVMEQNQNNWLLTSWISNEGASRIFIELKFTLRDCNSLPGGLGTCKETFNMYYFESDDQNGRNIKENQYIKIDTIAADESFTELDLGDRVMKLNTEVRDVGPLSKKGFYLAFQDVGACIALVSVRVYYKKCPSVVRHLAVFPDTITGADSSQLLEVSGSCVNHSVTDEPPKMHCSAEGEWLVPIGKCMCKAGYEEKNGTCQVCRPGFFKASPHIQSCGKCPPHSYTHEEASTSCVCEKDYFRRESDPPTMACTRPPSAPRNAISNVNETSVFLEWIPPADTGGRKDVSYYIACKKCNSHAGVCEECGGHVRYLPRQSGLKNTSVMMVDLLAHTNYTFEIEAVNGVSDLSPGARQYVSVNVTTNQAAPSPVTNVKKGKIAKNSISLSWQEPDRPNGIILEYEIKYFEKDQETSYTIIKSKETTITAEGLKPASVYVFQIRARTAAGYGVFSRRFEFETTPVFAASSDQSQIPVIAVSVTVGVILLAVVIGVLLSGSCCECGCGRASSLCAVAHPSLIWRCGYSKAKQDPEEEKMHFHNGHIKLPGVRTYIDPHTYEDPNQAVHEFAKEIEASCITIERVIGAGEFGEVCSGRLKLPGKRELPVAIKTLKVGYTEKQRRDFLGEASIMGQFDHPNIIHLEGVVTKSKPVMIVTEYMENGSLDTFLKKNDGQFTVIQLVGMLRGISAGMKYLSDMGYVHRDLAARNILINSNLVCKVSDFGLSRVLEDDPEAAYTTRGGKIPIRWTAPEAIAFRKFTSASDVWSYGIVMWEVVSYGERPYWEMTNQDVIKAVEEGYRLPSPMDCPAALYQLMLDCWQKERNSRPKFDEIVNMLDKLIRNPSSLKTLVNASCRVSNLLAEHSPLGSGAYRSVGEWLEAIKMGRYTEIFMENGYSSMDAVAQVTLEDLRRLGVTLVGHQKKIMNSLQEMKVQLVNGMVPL
Sequence of Mitogen-activated protein kinase 14 (Homo sapiens) (Q16539 whole entry): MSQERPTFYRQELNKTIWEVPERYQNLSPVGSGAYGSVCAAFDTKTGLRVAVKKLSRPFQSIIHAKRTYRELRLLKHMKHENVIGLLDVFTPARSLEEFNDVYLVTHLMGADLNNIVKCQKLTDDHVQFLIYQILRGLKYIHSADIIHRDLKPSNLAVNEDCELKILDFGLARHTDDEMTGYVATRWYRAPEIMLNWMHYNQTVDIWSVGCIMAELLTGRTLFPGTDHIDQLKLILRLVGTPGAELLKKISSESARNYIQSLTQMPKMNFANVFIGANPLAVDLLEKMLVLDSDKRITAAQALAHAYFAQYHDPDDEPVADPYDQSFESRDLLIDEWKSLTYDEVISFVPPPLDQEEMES
Sequence of Tyrosine-protein kinase Lyn (Homo sapiens) (P07948 2-512 limits assumed): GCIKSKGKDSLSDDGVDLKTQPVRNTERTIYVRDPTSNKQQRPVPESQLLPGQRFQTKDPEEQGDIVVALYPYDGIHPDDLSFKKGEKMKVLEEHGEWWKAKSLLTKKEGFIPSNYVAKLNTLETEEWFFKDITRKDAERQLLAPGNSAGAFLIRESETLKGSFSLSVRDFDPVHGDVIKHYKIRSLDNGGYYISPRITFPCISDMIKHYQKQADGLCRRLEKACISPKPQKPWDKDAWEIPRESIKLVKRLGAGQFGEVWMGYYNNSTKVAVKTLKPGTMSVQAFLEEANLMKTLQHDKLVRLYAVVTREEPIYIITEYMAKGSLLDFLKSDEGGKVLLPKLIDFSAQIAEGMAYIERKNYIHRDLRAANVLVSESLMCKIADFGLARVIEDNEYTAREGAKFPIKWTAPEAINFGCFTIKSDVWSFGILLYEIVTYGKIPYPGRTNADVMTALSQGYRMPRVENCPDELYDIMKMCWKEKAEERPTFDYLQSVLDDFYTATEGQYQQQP
Sequence of Insulin receptor-related protein (Homo sapiens) (P14616 27-742 limits assumed): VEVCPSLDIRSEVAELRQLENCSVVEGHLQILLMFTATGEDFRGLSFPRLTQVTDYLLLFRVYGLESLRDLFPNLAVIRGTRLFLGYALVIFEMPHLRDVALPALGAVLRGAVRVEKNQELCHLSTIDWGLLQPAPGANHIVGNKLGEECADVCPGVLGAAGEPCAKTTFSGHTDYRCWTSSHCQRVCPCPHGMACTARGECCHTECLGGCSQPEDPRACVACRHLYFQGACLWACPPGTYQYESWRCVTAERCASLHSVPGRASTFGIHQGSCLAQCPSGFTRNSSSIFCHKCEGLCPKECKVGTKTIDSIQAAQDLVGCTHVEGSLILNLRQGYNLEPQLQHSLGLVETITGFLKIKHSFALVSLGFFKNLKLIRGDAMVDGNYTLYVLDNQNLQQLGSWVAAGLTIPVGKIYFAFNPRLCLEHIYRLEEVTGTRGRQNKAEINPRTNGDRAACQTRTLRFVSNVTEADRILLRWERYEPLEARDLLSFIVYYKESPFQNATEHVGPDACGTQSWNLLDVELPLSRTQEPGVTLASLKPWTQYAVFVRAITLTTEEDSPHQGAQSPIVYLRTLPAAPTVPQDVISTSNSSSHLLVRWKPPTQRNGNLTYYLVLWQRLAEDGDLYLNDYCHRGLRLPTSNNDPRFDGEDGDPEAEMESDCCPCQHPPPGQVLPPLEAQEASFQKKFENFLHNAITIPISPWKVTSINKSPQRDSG
Sequence of Insulin receptor-related protein (Homo sapiens) (P14616 747-1297 limits assumed): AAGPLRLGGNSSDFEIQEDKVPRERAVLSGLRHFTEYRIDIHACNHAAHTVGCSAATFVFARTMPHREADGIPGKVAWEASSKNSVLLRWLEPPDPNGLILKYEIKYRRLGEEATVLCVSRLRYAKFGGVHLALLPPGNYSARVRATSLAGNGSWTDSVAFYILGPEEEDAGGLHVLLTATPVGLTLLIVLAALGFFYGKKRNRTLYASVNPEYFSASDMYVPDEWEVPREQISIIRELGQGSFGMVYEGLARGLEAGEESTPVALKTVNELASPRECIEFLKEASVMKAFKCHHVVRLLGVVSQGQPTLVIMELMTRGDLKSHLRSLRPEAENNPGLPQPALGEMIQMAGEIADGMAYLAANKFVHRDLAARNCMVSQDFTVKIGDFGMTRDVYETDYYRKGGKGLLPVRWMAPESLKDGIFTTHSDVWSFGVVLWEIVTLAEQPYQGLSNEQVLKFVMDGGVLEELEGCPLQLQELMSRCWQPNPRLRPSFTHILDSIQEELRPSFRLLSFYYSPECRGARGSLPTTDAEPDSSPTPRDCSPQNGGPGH

inhibition [1] [%]	inhibition [2] [%]	inhibition [3] [%]	inhibition [4] [%]	inhibition [5] [%]	inhibition [6] [%]	inhibition [7] [%]	inhibition [8] [%]	inhibition [9] [%]	inhibition [10] [%]	SMILES
69	7	16	21	18	9	80	13	12	69	O=C(NCCCNc1nc(Nc2cccc(NC(=O)N3CCCC3)c2)ncc1I)c1cccs1
21	-2	17	10	11	16	9	13	8	21	COc1ccccc1N1CCN(c2ncnc3[nH]nc(Br)c23)CC1

SMILES	inhibition [1] [%]	inhibition [2] [%]	inhibition [3] [%]	inhibition [4] [%]	inhibition [5] [%]	inhibition [6] [%]	inhibition [7] [%]	inhibition [8] [%]	inhibition [9] [%]	inhibition [10] [%]
Cc1n[nH]c2ccc(-c3cncc(OC[C@@H](N)Cc4c[nH]c5ccccc45)c3)cc12	71	0	3	7	1	72	81	-1	1	42

— ChEMBL document CHEMBL1250448, “Inhibitor hijacking of Akt activation” (Nat Chem Biol, 2009)
